IC50 data for four compounds are collected here from ChEMBL document CHEMBL4414567, “α-Pyrone and Sterol Constituents of Penicillium aurantiacobrunneum, a Fungal Associate of the Lichen Niebla homalea” (J Nat Prod, 2019).

What all share (format): functional, cell-based
One experiment has as its system DU-145. Kind of experiment: Antiproliferative activity against human DU145 cells measured after 72 hrs by sulforhodamine B assay. Conditions: DU-145, 72 h. The procedure, abridged: (§1)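 SRB antiproliferation assay: cells seeded at 100,000 cells per mL in 96-well plates, incubated with compound 72 h at 37 °C in 95% air/5% CO2; sulforhodamine B staining read-out; three independent experiments, each in triplicate.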

The subject of another experiment is HeLa. Kind of experiment: Antiproliferative activity against human HeLa cells measured after 72 hrs by sulforhodamine B assay. The procedure, abridged: as §1
Background: Sulforhodamine B stains cellular protein and so reports cell mass.

The test system of a further experiment is HT-29. Put plainly: Antiproliferative activity against human HT-29 cells measured after 72 hrs by sulforhodamine B assay. The conditions noted are these: HT-29, 72 h. The procedure, abridged:
as §1

The subject of a further experiment is A2780. Put plainly: Antiproliferative activity against human A2780 cells measured after 72 hrs by sulforhodamine B assay. Conditions: A2780, 72 h. The procedure, abridged: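 A2780 cells grown in RPMI-1640 with L-glutamine, 10% FBS and 1% antibiotic-antimycotic, 37 °C, 5% CO2, subcultured at 80–90% confluence; seeded at 25000 cells per mL in 96-well plates; compound exposure 72 h at 37 °C; sulforhodamine B read-out; three independent experiments, each in triplicate.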

Another experiment relates to MCF7. Put plainly: Antiproliferative activity against human MCF7 cells measured after 72 hrs by sulforhodamine B assay. Conditions: MCF7, 72 h. The procedure, abridged:
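SRB assay. MCF-7 cells grown in RPMI-1640 with L-glutamine, 10% FBS and 1% antibiotic-antimycotic, at 37 °C in 95% air/5% CO2, and subcultured at 80–90% confluence. Seeded at 6000 cells per mL in 96-well plates, exposed for 72 h at 37 °C, then read by sulforhodamine B staining. Three independent experiments, each in triplicate.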

SMILES strings stand for the structures.

The IC50 is the midpoint of a concentration-inhibition curve. A lower IC50 goes with higher potency.

`C=C(CC[C@@]1(C)O[C@H]2O[C@H]3C[C@H]1[C@]21CC[C@@H]2[C@@]4(C)CC[C@H](O)C[C@@H]4C[C@H](O)[C@@]2(O)[C@H]31)C(C)C`: the IC50 with DU-145, in the experiment with HeLa, in the experiment on HT-29, in the experiment on A2780 and with MCF7 was greater than 10 µM in each case.
With `C=C(CC[C@]1(C)O[C@@H]2O[C@@]34[C@H](O)C[C@H]5C[C@@H](O)CC[C@]5(C)[C@H]3CC[C@]23[C@H]4[C@H](O)C[C@@H]31)C(C)C`, the half-maximal inhibitory concentration (IC50) was greater than 10 µM in the experiment on DU-145; greater than 10 µM with HeLa; 9.8 µM with HT-29; greater than 10 µM with A2780; greater than 10 µM with MCF7.
On to `COc1cc(=O)oc(/C=C/C=C/C=C/C(C)=C/[C@]2(C)O[C@H](C)[C@](C)(O)[C@@H]2O)c1C`, for which the 50% inhibitory concentration (IC50) with DU-145 was greater than 10 µM; in the experiment with HeLa, greater than 10 µM; in the experiment with HT-29, greater than 10 µM; with A2780, 5.7 to 8.2 µM; in the experiment with MCF7 it was 4.2 to 6 µM.
`CC(=O)O[C@H]1C(=O)[C@@]2(C)[C@H]([C@H](OC(=O)c3ccccc3)[C@]3(O)C[C@H](OC(=O)[C@H](O)[C@@H](NC(=O)c4ccccc4)c4ccccc4)C(C)=C1C3(C)C)[C@]1(OC(C)=O)CO[C@@H]1C[C@@H]2O` [PACLITAXEL]: the IC50 in the experiment on DU-145 came out at 0.001 µM; with A2780, 0.018 µM.
